Laboratory results as given in ChEMBL document CHEMBL1128294, “Farnesyl derivatives of rigid carboxylic acids-inhibitors of ras-dependent cell growth” (J Med Chem, 1995).

Experiments:
EJ [1] = experiment: The highest nontoxic concentration for human Ha-ras-transformed rat 1 (EJ) cells was determined by MTT staining method; assay type: functional
Method in brief: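 EJ (Ha-ras-transformed Rat1) cultures treated with compound were stained with MTT to detect live cells, with trypan blue also used to detect dead cells. The value reported is the highest concentration without toxicity.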

EJ [2] = experiment: Effective concentration required for 50% inhibition of growth of human Ha-ras-transformed rat 1 (EJ)cells; not active at 200 uM; assay type: functional, cell-based
Method in brief: (§1)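 Ha-ras-transformed Rat1 (EJ) cells grown in DMEM/10% FCS with compound in 0.1% DMSO (vehicle controls 0.1% DMSO), 7-day cultures. Cell number by direct counting gives dose–response curves, and EC50 is the concentration giving 50% growth inhibition. Means of three to five determinations ±SD.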

[3] = molecular target: Protein-S-isoprenylcysteine O-methyltransferase (Rattus norvegicus, UniProt Q9WVM4); experiment: Ability to inhibit prenylated protein methyltransferase (PPMTase) in cell free systems
Protein-S-isoprenylcysteine O-methyltransferase, sequence (Q9WVM4 whole entry): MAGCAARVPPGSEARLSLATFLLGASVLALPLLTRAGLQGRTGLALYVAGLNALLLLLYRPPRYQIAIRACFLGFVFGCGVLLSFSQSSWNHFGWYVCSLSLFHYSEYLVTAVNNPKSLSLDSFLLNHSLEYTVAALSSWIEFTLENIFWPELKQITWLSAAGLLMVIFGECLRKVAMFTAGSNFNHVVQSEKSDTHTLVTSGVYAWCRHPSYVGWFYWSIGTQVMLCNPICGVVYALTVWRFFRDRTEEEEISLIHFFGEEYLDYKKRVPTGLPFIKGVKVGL
Method in brief: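 PPMTase source: rat cerebellum synaptosomal membranes (100 μg protein). Substrate 50 μM AFC with 25 μM [methyl-3H]AdoMet, 37 °C for 15 min, with and without a range of inhibitor concentrations, run in duplicate. Activity with drug is expressed as percent of activity without drug, and Ki is derived from the inhibition curves.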

[4] = molecular target: Protein-S-isoprenylcysteine O-methyltransferase (Rattus norvegicus) (UniProt Q9WVM4); experiment: In vitro inhibition of Prenylated protein methyltransferase of rat brain cerebellar synaptosomes was assessed from the amount of [3H]-methyl esters formed in 15 min; assay type: subcellular
Protein-S-isoprenylcysteine O-methyltransferase (Rattus norvegicus), sequence (Q9WVM4 whole entry): as above
Method in brief: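 Compounds at 150 μM final were tested as methyl acceptors. Enzyme source was rat brain cerebellar synaptosomes (100 μg protein) with 25 μM [methyl-3H]AdoMet ([…]) as methyl donor. Read-out was [3H]methyl esters formed in 15 min, in quadruplicate, ±SEM. Detection limit about 3 pmol.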

EJ [5] = experiment: Effective concentration required for 50% inhibition of growth of human Ha-ras-transformed rat 1 (EJ)cells; assay type: functional, cell-based; method in brief: as §1

| SMILES | Cytotoxic endpoint (EJ [1]) [µM] | EC50 (EJ [2]) | Ki [3] [µM] | Amount formed [4] [pmol] | EC50 (EJ [5]) [µM] |
| --- | --- | --- | --- | --- | --- |
| CC(C)=CCC/C(C)=C/CC/C(C)=C/CSc1ccc(N)cc1C(=O)O | 25 | Not Active | 72.8 | 0.89 |  |
| CC(C)=CCC/C(C)=C/CC/C(C)=C/CNc1ccc(Cl)c(C(=O)O)c1 | 200 |  | 8 | 0.37 | 30.8 |
| CCC(=O)SC/C=C(\C)CC/C=C(\C)CCC=C(C)C |  |  |  | 26.3 |  |
| CC(=O)N(C/C=C(\C)CC/C=C(\C)CCC=C(C)C)C(CS)C(=O)O (stereo not drawn) |  |  |  | 52.5 |  |
| CC(C)=CCC/C(C)=C/CC/C(C)=C/CSc1ncccc1C(=O)O | 200 |  | 14.9 | 0.73 | 126 |
| CC(C)=CCC/C(C)=C/CC/C(C)=C/CSc1ccccc1C(=O)O [SALIRASIB] | 200 |  | 2.8 | 0.76 | 7.5 |
